What was measured:
[1] = tested on: Plasmodium falciparum; assay: Resistance index, ratio of IC50 for chloroquine-resistant Plasmodium falciparum K1 to IC50 for chloroquine-sensitive Plasmodium falciparum 3D7; format: functional
[2] = tested on: Plasmodium falciparum; assay: Antiplasmodial activity against chloroquine-resistant Plasmodium falciparum W2 after 24 hrs by [3H]hypoxanthine incorporation assay; format: functional, organism-based
Procedure, shortened: (§1)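 Antiplasmodial testing was done at the Swiss Tropical and Public Health Institute. Chloroquine, the reference drug, was tested as its diphosphate salt.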

[3] = tested on: Plasmodium falciparum; assay: Antiplasmodial activity against chloroquine-resistant Plasmodium falciparum K1 after 24 hrs by [3H]hypoxanthine incorporation assay; format: functional, organism-based; procedure, shortened: as §1
[4] = tested on: Plasmodium falciparum; assay: Antiplasmodial activity against chloroquine-sensitive Plasmodium falciparum 3D7 after 24 hrs by [3H]hypoxanthine incorporation assay; format: functional, organism-based; procedure, shortened: as §1
[5] = tested on: Plasmodium berghei; assay: Antimalarial activity against Plasmodium berghei ANKA infected in C57BL/6 mouse assessed as reduction in parasitemia at 15 mg/kg, po qd for 4 days measured on day 7 by light microscopic analysis relative to control; format: functional; set-up: scale not given: the % may be the effect or the level left

`CC(C)(C)n1nnnc1C(NCCCCNc1ccnc2cc(Cl)ccc12)c1ccccc1` (configuration not stated) was tested, and the “Ratio IC50” value [1] was 4, the IC50 [2] was 20 nM and the IC50 [3] was 8 nM. It also gave an IC50 [4] of 2 nM.

In the case of `Clc1ccc2c(NCCNC(c3ccccc3)c3nnn[nH]3)ccnc2c1` (configuration not stated), the IC50 [3] is reported as 14900 nM.

`COc1ccc(C(NCCNc2ccnc3cc(Cl)ccc23)c2nnn[nH]2)cc1` (configuration not stated) was tested, and the IC50 [3] was 13200 nM.

Work on `CCN(CC)CCCC(C)Nc1ccnc2cc(Cl)ccc12` (configuration not stated) [CHLOROQUINE] yielded an Activity [5] of 90.6%.

Source: ChEMBL document CHEMBL3098028, “Synthesis and in vitro and in vivo pharmacological evaluation of new 4-aminoquinoline-based compounds” (ACS Med Chem Lett, 2013)
